Measured values published in ChEMBL document CHEMBL1781959, “Synthesis and in vitro antitumor activity of substituted quinazoline and quinoxaline derivatives: search for anticancer agent” (Eur J Med Chem, 2011).

Tests used:
NCI-H460 = assay: Cytotoxicity against human NCI-H460 cells after 48 hrs by SRB assay; type: cell-based; conditions: nci-h460, 48 h
Method in brief: (§1)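 NCI-60 five-dose screen in RPMI 1640 with 5% FBS and 2 mM L-glutamine; 5000–40,000 cells/well, 24 h pre-incubation. DMSO stocks diluted to 0.01, 0.1, 1, 10 and 100 μM final; 48 h at 37 °C, 5% CO2. Fixed with TCA (10% final adherent, 16% suspension), stained with 0.4% SRB, A515. GI50, TGI and LC50 taken from time-zero, control and test absorbances.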

[1] = Growth inhibition of human Hs 578T cells after 48 hrs by SRB assay; type: functional
Method in brief: (§2)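 NCI 60-panel five-dose assay at 0.01, 0.1, 1, 10 and 100 μM. Cells in RPMI 1640 with 5% FBS and 2 mM L-glutamine, preincubated 24 h, with time-zero plates TCA-fixed. Drug exposure 48 h at 37 °C. Read by SRB staining at 515 nm. GI50 is the concentration where [(Ti−Tz)/(C−Tz)]×100 = 50, taken from log concentration versus % growth curves.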

PC-3 = assay: Growth inhibition of human PC3 cells after 48 hrs by SRB assay; type: functional; conditions: PC-3, 48 h; method in brief: as §2
U-251 = assay: Cytotoxicity against human U251 cells after 48 hrs by SRB assay; type: cell-based; conditions: u-251, 48 h
Method in brief: (§3)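 NCI-60 five-dose screen. Cells grown in RPMI 1640 with 5% FBS and 2 mM L-glutamine and pre-incubated 24 h; a time-zero plate is TCA-fixed. Drug added at 0.01, 0.1, 1, 10 and 100 µM (DMSO stock) for 48 h at 37 °C, 5% CO2. Fixed with cold TCA (10% final for adherent, 16% for suspension cells), stained with 0.4% SRB, A515. GI50, TGI and LC50 taken from dose-response curves.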

A549 = assay: Cytotoxicity against human A549 cells after 48 hrs by SRB assay; type: cell-based; conditions: a549, 48 h; method in brief: as §1
HCT-15 [2] = assay: Growth inhibition of human HCT15 cells after 48 hrs by SRB assay; type: functional; conditions: HCT-15, 48 h; method in brief: as §2
T47D = assay: Growth inhibition of human T47D cells after 48 hrs by SRB assay; type: functional
Method in brief: (§4)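 NCI-60 panel cells grown in RPMI 1640 with 5% FBS and 2 mM L-glutamine, then seeded at 5000–40,000 cells/well by doubling time and preincubated for 24 h. Compound in DMSO was tested either at 10^-5 M alone or at 0.01–100 μM in five doses, for 48 h at 37 °C. Cells were fixed with cold TCA (10% final), stained with SRB, and read at 515 nm. GI50 was taken from % growth relative to time-zero and control wells.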

SNB-75 [3] = assay: Cytotoxicity against human SNB75 cells after 48 hrs by SRB assay; type: cell-based; conditions: snb-75, 48 h; method in brief: as §3
EKVX = assay: Cytotoxicity against human EKVX cells after 48 hrs by SRB assay; type: cell-based; method in brief: as §1
HOP-62 [4] = assay: Cytotoxicity against human HOP62 cells after 48 hrs by SRB assay; type: cell-based; conditions: hop-62, 48 h; method in brief: as §1
[5] = Cytotoxicity against human […] cells after 48 hrs by SRB assay; type: cell-based; method in brief: as §1
OVCAR-3 [6] = assay: Growth inhibition of human OVCAR3 cells after 48 hrs by SRB assay; type: functional; conditions: OVCAR-3, 48 h; method in brief: as §2
HCT-15 [7] = assay: Cytotoxicity against human HCT15 cells after 48 hrs by SRB assay; type: cell-based; conditions: hct-15, 48 h; method in brief: as §1
ACHN = assay: Cytotoxicity against human ACHN cells after 48 hrs by SRB assay; type: cell-based; method in brief: as §1
SNB-19 = assay: Cytotoxicity against human SNB19 cells after 48 hrs by SRB assay; type: cell-based; conditions: snb-19, 48 h; method in brief: as §3
BT-549 [8] = assay: Cytotoxicity against human BT549 cells after 48 hrs by SRB assay; type: cell-based; conditions: bt-549, 48 h; method in brief: as §1
NCI-H226 = assay: Growth inhibition of human NCI-H226 cells after 48 hrs by SRB assay; type: functional; conditions: NCI-H226, 48 h; method in brief: as §2
NCI-H23 = assay: Cytotoxicity against human NCI-H23 cells after 48 hrs by SRB assay; type: cell-based; conditions: nci-h23, 48 h; method in brief: as §1
SNB-75 [9] = assay: Growth inhibition of human SNB75 cells after 48 hrs by SRB assay; type: functional; conditions: SNB-75, 48 h; method in brief: as §4
SK-MEL-5 = assay: Cytotoxicity against human SK-MEL-5 cells after 48 hrs by SRB assay; type: cell-based; conditions: sk-mel-5, 48 h; method in brief: as §1
RXF 393 = assay: Cytotoxicity against human RXF393 cells after 48 hrs by SRB assay; type: cell-based; conditions: rxf 393, 48 h; method in brief: as §1
UO-31 [10] = assay: Growth inhibition of human UO31 cells after 48 hrs by SRB assay; type: functional; conditions: UO-31, 48 h; method in brief: as §4
SK-MEL-28 = assay: Growth inhibition of human SK-MEL-28 cells after 48 hrs by SRB assay; type: functional; conditions: SK-MEL-28, 48 h; method in brief: as §4
HOP-62 [11] = assay: Growth inhibition of human HOP62 cells after 48 hrs by SRB assay; type: functional; conditions: HOP-62, 48 h; method in brief: as §2
786-0 = assay: Cytotoxicity against human 786-0 cells after 48 hrs by SRB assay; type: cell-based; conditions: 786-0, 48 h; method in brief: as §1
UO-31 [12] = assay: Cytotoxicity against human UO31 cells after 48 hrs by SRB assay; type: cell-based; conditions: uo-31, 48 h; method in brief: as §3
TK-10 = assay: Growth inhibition of human TK10 cells after 48 hrs by SRB assay; type: functional; conditions: TK-10, 48 h; method in brief: as §4
CCRF-CEM = assay: Cytotoxicity against human CCRF-CEM cells after 48 hrs by SRB assay; type: cell-based; method in brief: as §1
MDA-MB-435 = assay: Growth inhibition of human MDA-MB-435 cells after 48 hrs by SRB assay; type: functional; conditions: MDA-MB-435, 48 h; method in brief: as §2
OVCAR-3 [13] = assay: Cytotoxicity against human OVCAR3 cells after 48 hrs by SRB assay; type: cell-based; conditions: ovcar-3, 48 h; method in brief: as §1
SK-OV-3 = assay: Growth inhibition of human SKOV3 cells after 48 hrs by SRB assay; type: functional; conditions: SK-OV-3, 48 h; method in brief: as §4
NCI-H522 = assay: Cytotoxicity against human NCI-H522 cells after 48 hrs by SRB assay; type: cell-based; conditions: nci-h522, 48 h; method in brief: as §1
BT-549 [14] = assay: Growth inhibition of human BT549 cells after 48 hrs by SRB assay; type: functional; conditions: BT-549, 48 h; method in brief: as §2
COLO 205 = assay: Growth inhibition of human COLO205 cells after 48 hrs by SRB assay; type: functional; conditions: COLO 205, 48 h; method in brief: as §2
SR = assay: Cytotoxicity against human SR cells after 48 hrs by SRB assay; type: cell-based; method in brief: as §3
IGROV-1 = assay: Cytotoxicity against human IGROV1 cells after 48 hrs by SRB assay; type: cell-based; conditions: igrov-1, 48 h; method in brief: as §1

O=c1c2ccccc2nc(-c2ccco2)n1/N=C/c1ccccc1Cl
LC50 (NCI-H460): > 100 µM
GI50 [1]: 15.2 µM
TGI [1]: > 100 µM
GI50 (PC-3): 8.23 µM
TGI (PC-3): > 100 µM
LC50 (U-251): > 100 µM
LC50 (A549): > 100 µM
GI50 (HCT-15 [2]): 5.73 µM
TGI (HCT-15 [2]): > 100 µM
GI50 (T47D): 6.89 µM
TGI (T47D): > 100 µM
LC50 (SNB-75 [3]): > 100 µM
LC50 (EKVX): > 100 µM
LC50 (HOP-62 [4]): > 100 µM
LC50 [5]: > 100 µM
GI50 (OVCAR-3 [6]): 4.12 µM
TGI (OVCAR-3 [6]): 6.87 µM
LC50 (HCT-15 [7]): > 100 µM
LC50 (ACHN): > 100 µM
LC50 (SNB-19): > 100 µM
LC50 (BT-549 [8]): 72.4 µM
GI50 (NCI-H226): 4.12 µM
TGI (NCI-H226): > 100 µM
LC50 (NCI-H23): > 100 µM
GI50 (SNB-75 [9]): 4.1 µM
TGI (SNB-75 [9]): 7.51 µM
LC50 (SK-MEL-5): > 100 µM
LC50 (RXF 393): > 100 µM
GI50 (UO-31 [10]): 6.12 µM
TGI (UO-31 [10]): > 100 µM
GI50 (SK-MEL-28): 4.45 µM
TGI (SK-MEL-28): 18.6 µM
GI50 (HOP-62 [11]): 3.56 µM
TGI (HOP-62 [11]): 13.7 µM
LC50 (786-0): > 100 µM
LC50 (UO-31 [12]): > 100 µM
GI50 (TK-10): 7.84 µM
TGI (TK-10): > 100 µM
LC50 (CCRF-CEM): > 100 µM
GI50 (MDA-MB-435): 8.23 µM
TGI (MDA-MB-435): 17 µM
LC50 (OVCAR-3 [13]): > 100 µM
GI50 (SK-OV-3): 3.68 µM
TGI (SK-OV-3): 14.8 µM
LC50 (NCI-H522): 82.9 µM
GI50 (BT-549 [14]): 2.92 µM
TGI (BT-549 [14]): 6.8 µM
GI50 (COLO 205): 4.96 µM
TGI (COLO 205): 34.1 µM
LC50 (SR): > 100 µM
LC50 (IGROV-1): > 100 µM
